Experimental findings from ChEMBL document CHEMBL4706622, “Comparative study between the anti-P. falciparum activity of triazolopyrimidine, pyrazolopyrimidine and quinoline derivatives and the identification of new PfDHODH inhibitors” (Eur J Med Chem, 2021) are described below.

The nature of series [1]: Inhibition of Plasmodium falciparum DHODH (159- 569 aa) expressed in Escherichia coli BL21(DE3) cells assessed as 2,6-dichloroindophenol reduction by colorimetric method. Summed up: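 Second-stage PfDHODH IC50 determination from concentration–response curves, run only on compounds giving ≥80% inhibition at 50 µM in the single-point screen. PfDHODH final concentration was 50 nM. IC50 was not assigned where substrate consumption could not be measured at some concentrations on the curve.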

Series [2] concerns Plasmodium falciparum. Description: Antimalarial activity against CQ-sensitive Plasmodium falciparum 3D7 infected in erythrocytes by SYBR Green dye based fluorescence assay. The format is functional, organism-based.
Series [3] deals with Plasmodium falciparum. Description: Inhibition of Plasmodium falciparum DHODH (159- 569 aa) expressed in Escherichia coli BL21(DE3) cells assessed as 2,6-dichloroindophenol reduction at 50 uM by colorimetric method. In short, it runs like this: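 First-stage PfDHODH screen at a single compound concentration of 50 µM, reported as % inhibition. Compounds giving ≥80% inhibition went on to IC50 determination. The PfDHODH final concentration in the inhibition assay was 50 nM.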

Series [4] has as its target Dihydroorotate dehydrogenase (quinone), mitochondrial (Homo sapiens) (UniProt Q02127). Description: Inhibition of human DHODH assessed as 2,6-dichloroindophenol reduction at 50 uM by colorimetric method. Summed up:
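First-stage HsDHODH screen at a single compound concentration of 50 µM, reported as % inhibition. It was run in parallel with the PfDHODH screen.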

The subject of another series is HepG2. Description: Cytotoxicity against human HepG2 cells assessed as cell viability after 72 hrs by MTT assay. The format is cell-based. The note with it: HepG2, 72 h. For orientation: Tetrazolium assays rely on reduction of a dye to a coloured formazan, in cell work by metabolically active cells.
A short description of series [5]: Selectivity index, ratio of IC50 for cytotoxicity against human HepG2 cells to IC50 for antimalarial activity against Plasmodium falciparum 3D7. Particulars: read-out: Ratio IC50. The format is toxicity, cell-based.

Sequence of Dihydroorotate dehydrogenase (quinone), mitochondrial (Homo sapiens) (Q02127 whole entry): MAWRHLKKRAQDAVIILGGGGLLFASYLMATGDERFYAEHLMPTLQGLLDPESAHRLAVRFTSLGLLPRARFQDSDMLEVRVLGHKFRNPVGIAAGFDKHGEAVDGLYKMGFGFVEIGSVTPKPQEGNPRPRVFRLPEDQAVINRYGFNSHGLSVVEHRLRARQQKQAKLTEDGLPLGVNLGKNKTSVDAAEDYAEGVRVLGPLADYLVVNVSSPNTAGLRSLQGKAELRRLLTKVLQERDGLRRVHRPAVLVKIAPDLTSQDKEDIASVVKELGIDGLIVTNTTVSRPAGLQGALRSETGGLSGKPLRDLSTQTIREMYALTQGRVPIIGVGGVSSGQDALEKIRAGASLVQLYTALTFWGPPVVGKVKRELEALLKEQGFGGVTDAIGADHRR

As for `COc1ccc(NS(=O)(=O)c2ccc(Nc3cc(C)nc4cc(C)nn34)cc2)cc1`, the values for the IC50 (in series [1]; with Plasmodium falciparum [2]) were over 50 µM and over 10 µM, respectively. For the same compound, the inhibition (in general, how much of the control response was suppressed) was found to be 25% in the series with Plasmodium falciparum [3] and 0% in series [4].
The corresponding values for `Cc1cc(Nc2ccc(S(=O)(=O)Nc3ccc(Cl)cc3)cc2)n2nc(C)cc2n1` are over 50 µM, over 10 µM, 25% and 0%.
On to `Cc1cc(Nc2ccc(S(=O)(=O)Nc3ccc4ccccc4c3)cc2)n2nc(C)cc2n1`, for which the IC50 (commonly the concentration at which inhibition is half-maximal) in series [1] is over 50 µM; in the series on Plasmodium falciparum [2], over 10 µM. Further, the results for the inhibition (in the series on Plasmodium falciparum [3]; in series [4]) were 25% and 0%, respectively.
The corresponding values for `Cc1cc(Nc2ccc(S(=O)(=O)Nc3ccc(F)cc3)cc2)n2nc(C)cc2n1` are over 50 µM, over 10 µM, 25% and 0%.
On to `Cc1cc(Nc2ccc(S(=O)(=O)Nc3ccccc3)cc2)n2nc(C)cc2n1`, for which the IC50 was 27 µM in the series on HepG2, over 50 µM in series [1] and 2.8 µM in the series on Plasmodium falciparum [2]. In addition, the inhibition with Plasmodium falciparum [3] worked out at 25%; in series [4] it was 0%. Besides, the selectivity ratio in series [5] was 9.6.
For the compound `Cc1cc(Nc2ccc(S(=O)(=O)Nc3ccc(C(F)(F)F)cc3)cc2)n2nc(C)cc2n1`, the IC50 with HepG2 is 42 µM; in series [1] it was over 50 µM; in the series on Plasmodium falciparum [2], 8 µM. Besides, the values for the inhibition (with Plasmodium falciparum [3]; in series [4]) were 25% and 0%, respectively. In addition, in series [5], the selectivity ratio was 5.25.
Regarding `Cc1ccc(NS(=O)(=O)c2ccc(Nc3cc(C)nc4cc(C)nn34)cc2)cc1`, the IC50 in series [1] was over 50 µM; in the series with Plasmodium falciparum [2] it was over 10 µM. Besides, the inhibition is 25% in the series with Plasmodium falciparum [3] and 0% in series [4].
Regarding `Cc1cc(Nc2ccc(S(=O)(=O)Nc3ccccc3)cc2)n2nc(C(F)(F)F)nc2n1`, the IC50 in the series on HepG2 was 92 µM; in series [1], over 50 µM; in the series on Plasmodium falciparum [2], 1.3 µM. Further, the inhibition in the series with Plasmodium falciparum [3] is under 80%; in series [4], 0%. In series [5], the selectivity ratio is over 70.
